# Rows were chosen to be rich in hits. Some 3.7% of all compounds tested hit in one or more screens of this group.
# KCNK3 block – human KCNK3 channel inhibitors, primary screen, CHO cells, FluxOR thallium flux, B-score; FluxOR fluorescence; active compounds read low; B-score at 10 µM; 0.84% of 340,000 active; AID 602410, 2012;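 active = B-score under library mean minus 4 SD, starting fluorescence ratio at most library mean plus 5 SD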;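 also: more negative B-score means stronger inhibition of thallium flux through KCNK3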
# hERG protect – hERG rescue from dofetilide block, primary screen, cell-based, CHO-hERG, FluxOR thallium flux, dofetilide IC70; Voltage-gated inwardly rectifying potassium channel KCNH2 (Homo sapiens), Q12809; dofetilide IC70 present; activation (rescue from dofetilide block), less the hit threshold, % at 10 µM; 0.51% of 310,000 active; AID 1511, 2009;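 active = activation above the mean of controls blocked by dofetilide plus 5 SD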;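 also: thallium influx through hERG after potassium depolarization seen as dye fluorescence rise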
# KCNK9 inh – KCNK9 potassium channel inhibitors, primary screen, HEK293 cells, thallium flux. B-score at 10 µM. 1.2% of 310,000 active. Potassium channel subfamily K member 9 (Homo sapiens), Q9NPC2. FluxOR thallium flux fluorescence; active compounds read low;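 active = ratio B-score over 3 SD below the library mean, with starting fluorescence within 5 SD of its mean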;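 also: negative B-score means less thallium flux so channel inhibition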
# Target sequence (Q9NPC2 whole entry, looked up): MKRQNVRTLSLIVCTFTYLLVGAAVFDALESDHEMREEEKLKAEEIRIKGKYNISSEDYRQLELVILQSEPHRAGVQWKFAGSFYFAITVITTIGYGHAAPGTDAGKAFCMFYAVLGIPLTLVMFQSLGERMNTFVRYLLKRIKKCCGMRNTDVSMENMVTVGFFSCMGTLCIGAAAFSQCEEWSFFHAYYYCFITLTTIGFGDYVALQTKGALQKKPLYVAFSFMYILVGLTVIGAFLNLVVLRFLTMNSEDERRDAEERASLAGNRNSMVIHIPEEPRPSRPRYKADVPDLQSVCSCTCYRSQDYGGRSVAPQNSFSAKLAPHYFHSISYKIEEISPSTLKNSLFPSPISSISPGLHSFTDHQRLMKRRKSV
# KCNQ1 pot – potentiators or activators of KCNQ1 channel, primary screen, cell-based, thallium flux, high-throughput. Potassium voltage-gated channel subfamily KQT member 1 (Homo sapiens), P51787. B-score at 10 µM. CHO-K1 KCNQ1, thallium flux FluxOR fluorescence; active compounds read high. 0.35% of 310,000 active;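 active = fluorescence ratio B-score, a plate-corrected score, at least three library SD, with initial intensity B-score within 5 SD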
#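 Schedule – 37 °C overnight plating, 90-min dark dye load, 20-min compound pretreatment · System – stable KCNQ1 CHO-K1 line · Probe or stimulus – thallium- and potassium-containing depolarizing buffer · Measured by – kinetic FluxOR fluorescence, 10 s baseline plus 110 s post-stimulus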
# Kir21 inh – inhibitors of mouse Kir2.1 inward-rectifier potassium channel; Inward rectifier potassium channel 2 (Mus musculus), P35561; B-score at 10 µM; 0.85% of 310,000 active; HEK293-Kir2.1, FluxOR thallium flux fluorescence; active compounds read low;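 active = fluorescence ratio B-score at or below minus 3 SD of library scores, with starting-brightness B-score within 2 SD, cut at about -4.2 in these data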;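 also: channel flux triggered by added potassium and thallium sulfate stimulus; B-score of peak minus minimum fluorescence over baseline after thallium stimulus; more negative B-score means stronger Kir2.1 block with less thallium influx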
# KCNQ1 block – inhibitors of human KCNQ1 channel, primary screen, cell-based, thallium flux, high-throughput. Potassium voltage-gated channel subfamily KQT member 1 (Homo sapiens), P51787. 1.3% of 310,000 active. CHO-K1 KCNQ1, FluxOR thallium flux fluorescence; active compounds read high. B-score at 10 µM. AID 2642, 2010;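 active = compounds whose thallium flux B-score, printed positive for inhibition, exceeds three library SD while starting fluorescence stays within three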;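 also: channel opened by potassium depolarization with thallium stimulus after 20 min compound exposure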
# KCNK9 block conf – KCNK9 potassium channel inhibitors, confirmation, HEK293 cells, thallium flux, duplicate; FluxOR thallium flux fluorescence; shares compounds with KCNK9 inh; 43% of 4,900 active; inhibition, % at 10 µM;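 active = thallium signal inhibited by more than 5 SD of the compound-free buffer control wells, on both duplicate plates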;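 also: 0% = assay buffer control wells without compound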
# Kir2-1 spec – mouse Kir2.1 channel inhibition, confirmation, selectivity assay for KCNK9 modulator project, cell-based, HEK293, thallium flux. Kir2.1 cells, FluxOR thallium flux fluorescence. shares compounds with KCNK9 inh. inhibition, % at 10 µM. AID 492993, 2010. 4% of 4,900 active;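 active = thallium signal drop more than 5 SD beyond the mean of the no-compound control wells, seen in both duplicate plates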;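 also: signal is fluorescence rise after thallium addition divided by baseline fluorescence; plate controls were assay buffer only for no effect and full block by chlorpromazine control for full effect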
# HEK293 Tl ctr – thallium flux in non-induced HEK293 cells, confirmation, counter-screen for KCNK9 inhibitor project, cell-based, second counter screen, non-induced KCNK9-HEK293. FluxOR thallium flux. shares compounds with KCNK9 inh. 40% of 4,900 active. inhibition, % at 10 µM. AID 492997, 2010;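 active = thallium signal drop beyond 5 SD of the untreated control mean, on both duplicate plates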;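 also: plate controls were buffer only IC0 wells for no effect and SID17386958 at its maximal inhibitory level for full effect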
# * marks the source's active call; other numbers are inactive results; i = inactive; . = no result given.
SMILES,KCNK3 block,hERG protect,KCNK9 inh,KCNQ1 pot,Kir21 inh,KCNQ1 block,KCNK9 block conf,Kir2-1 spec,HEK293 Tl ctr
CCOc1ccccc1C(=O)Nc1ccc(C(=O)c2ccccc2)cc1,i,-10,-13*,i,0.26,i,76%*,i,32%*
O=C(O)c1cc(NN=Nc2ccc(Br)cc2)cc([N+](=O)[O-])c1,i,-11,i,i,0.89,i,i,i,i
O=C(COC(=O)/C=C/c1ccco1)Nc1cc(S(=O)(=O)N2CCOCC2)ccc1Cl,i,.,.,.,.,.,.,.,.
OCOCCCn1c(C2CCCN2c2nc(-c3ccc(F)cc3)cs2)nc2cc(Cl)c(N3CCCCC3)cc21 (stereo not drawn),i,-11,i,i,2.5,i,.,.,.
O=C(NCCCn1ccnc1)c1ccc(Cl)s1,i,-10,i,i,-0.42,i,.,.,.
Cc1ccc(S(=O)(=O)N2CCOCC2)cc1C(=O)NC1CCCC1,i,-5,i,i,-0.77,i,.,.,.
CCN(CCn1cccn1)Cc1ccccc1OCC(O)CN1CCc2ccccc2C1 (stereo not drawn),i,-11,i,i,-0.68,i,.,.,.
Cc1sc2nc(C3CC3)nc(SCC(=O)N3CCCc4ccccc43)c2c1C,.,-7,i,i,-1.2,i,.,.,.
CCCCN(C(=O)c1cccc(S(=O)(=O)N(CC)c2ccccc2)c1)c1c(N)n(CCCC)c(=O)[nH]c1=O,i,.,.,.,.,.,.,.,.
Cn1nc(C(=O)NCC(=O)Nc2ccc(F)c(F)c2F)c2ccccc2c1=O,i,.,.,.,.,.,.,.,.
CN(C1CCCCC1)S(=O)(=O)c1cccc(C(=O)OCC(=O)NC2CCCc3ccccc32)c1 (stereo not drawn),i,-4,-9.5*,i,1.3,i,56%*,i,i
Cc1cc(C)c2c(=O)n(CC(=O)NCCCN3CCOCC3)sc2n1,i,-5,i,i,0.98,i,.,.,.
COc1ccc(-c2noc(CN3CCN(c4ccccc4F)CC3)n2)cc1OC,i,-8,i,i,4.6,i,i,i,i
COc1cc(OC)c(OC)cc1CN1CCCC(C(=O)c2ccccc2SC)C1 (stereo not drawn),i,-9,i,i,-1.7,i,i,i,i
N#Cc1ccc(C(=O)OCC(=O)N2CCOCC2)cc1,i,-3,i,i,1.4,i,.,.,.
CC(/C=N\N1CCN(Cc2ccc(C)cc2)CC1)=C\c1ccccc1,i,-5,i,i,0.81,i,i,i,i
Cc1ccc(-c2cc3ccccc3nc2N2CCOCC2)cc1,i,-11,i,i,-1.1,i,i,i,i
Cc1cccc(N(CC(=O)Nc2ccccc2-c2ccccc2)S(=O)(=O)c2ccccc2)c1C,i,-2,i,i,-0.22,i,.,.,.
O=C(c1ccc(N2CCCCC2)c([N+](=O)[O-])c1)N(Cc1ccccc1)c1ccccn1,i,-18,i,i,-1.2,i,.,.,.
Cc1cc(C)nc(SCc2csc(-c3ccccc3)n2)n1,i,-10,-11*,i,-1.6,i,53%*,i,35%*
O=C(Cc1c(F)cccc1Cl)Nc1nc2ccccc2s1,i,-6,-13*,i,-0.82,i,i,i,50%*
Cc1ccc(C(C)NC(=O)/C(C#N)=C\c2c(C)[nH]c3ccccc23)cc1 (stereo not drawn),i,-9,i,i,-0.07,i,i,i,i
Cc1cc(C(=O)OCC(=O)N(C)c2ccccc2)ccc1[N+](=O)[O-],i,-7,i,i,0.78,i,.,.,.
COc1ccc(NS(=O)(=O)c2ccc3oc(SCc4ccc(F)cc4)nc3c2)cc1,i,-8,i,i,-0.87,i,i,i,i
O=S(=O)(Nc1ccc(C(F)(F)F)cn1)c1ccccc1,i,-5,i,i,-0.25,i,.,.,.
SMILES,KCNK3 block,hERG protect,KCNK9 inh,KCNQ1 pot,Kir21 inh,KCNQ1 block,KCNK9 block conf,Kir2-1 spec,HEK293 Tl ctr
Cc1ccc(C)c(N2CCN(C(=O)c3ccc(CS(=O)Cc4cccc(Cl)c4)o3)CC2)c1 (stereo not drawn),i,-14,i,i,0.11,i,i,i,i
CC(=O)N1CCCc2cc(S(=O)(=O)N3CCCC(C(=O)N4CCN(c5cc(C)ccc5C)CC4)C3)ccc21 (stereo not drawn),i,-16,i,i,-1.6,i,i,i,i
CC(=O)c1ccc(N2CCN(C(=O)/C=C/c3ccc(S(=O)(=O)N4CCOCC4)cc3)CC2)cc1,i,-14,i,i,0.78,i,.,.,.
Cc1ccc(-c2cc(-c3n[nH]c(=S)o3)c3ccccc3n2)cc1,i,12*,i,15*,0.07,i,i,i,i
O=C(O)CN1C(=O)/C(=C\c2cn(-c3ccccc3)nc2-c2ccccc2)SC1=S,i,-13,i,i,-0.8,i,i,i,i
CCOC(=O)c1c(NS(=O)(=O)c2ccc(Br)cc2)sc2c1CCC2,i,62*,i,56*,0.18,i,i,i,i
CC(=O)c1c(C)[nH]c(C(=O)OCC(=O)Nc2ccc(Cl)c(S(=O)(=O)N(C)C)c2)c1C,i,-6,i,i,0.02,i,.,.,.

# Screens (PubChem)
